Measurements of several laboratories.
Each line is one published result; the experiments were not run side by side.
Target: Activin receptor type-2B (ACVR2B, Homo sapiens, UniProt Q13705)

Compound | observed | technique | concentration | remaining binding
COc1cnc(Nc2cccc(S(N)(=O)=O)c2)nc1N1CCN(c2ccccc2)C(=O)C1 | binding | competition with immobilised ligand | 1 µM | 100%
N[C@H]1CCN(c2nccc(-c3cnn4ncccc34)n2)C1 | binding | competition with immobilised ligand | 1 µM | 93%
CO[C@@H](C)c1c(Nc2ccc([C@@H](N(C)C(=O)C3CCS(=O)(=O)CC3)C(F)(F)F)cc2)cnc2cc(Cl)nn12 | cell-free assay | competition with immobilised ligand | 1 µM | 100%
CN(CCCC(F)(F)F)c1nccc(-c2cnn3ncccc23)n1 | binding | – | 1 µM | 100%
O=C(c1ccc(Nc2nccc(-c3cc4ccccc4s3)n2)cc1)N1CCC(N2CCCC2)CC1 | binding | competition with immobilised ligand | 1 µM | 88%
O=C1CCc2cc(Nc3cc(OC4CCOCC4)c([N+](=O)[O-])cc3Cl)ccc2N1 | cell-free assay | competition with immobilised ligand | 1 µM | 89%
c1cncc(-c2cccc(Nc3nccc(NC4CCCCC4)n3)c2)c1 | binding | competition with immobilised ligand | 10 µM | 85%
Cc1cnn2ncc(-c3ccnc(N(C)C)n3)c2c1 | binding | competition with immobilised ligand | 1 µM | 100%
CNC(=O)[C@@H]1CC[C@@H](n2c(-c3ccc4cnccc4c3)nc3ccc(C(=O)NCc4cccc(C(N)=O)c4)cc32)C1 | binding | competition with immobilised ligand | 1 µM | 100%
CN(c1nccc(-c2cnn3ncccc23)n1)C1CC1 | binding | – | 1 µM | 100%
CC(=O)N1CCC(c2ccc(C(=O)NC(=N)N)cc2C(F)(F)F)CC1 | binding | competition with immobilised ligand | 1 µM | 100%
CN(C)c1ncc(F)c(-c2cnn3ncccc23)n1 | binding | competition with immobilised ligand | 1 µM | 95%
O=C(c1ccc(Nc2ncc(Cl)c(-c3cc4ccccc4s3)n2)cc1)N1CCC(N2CCCC2)CC1 | binding | competition with immobilised ligand | 1 µM | 53%
C[C@@H]1CCN(c2nccc(-c3cnn4ncccc34)n2)C1 | binding | – | 1 µM | 100%
CN(C)CC#Cc1ccc(OCCCc2sc(N3CCc4cccc(C(=O)Nc5nc6ccccc6s5)c4C3)nc2C(=O)O)c(F)c1 | cell-free assay | competition with immobilised ligand | 1 µM | 100%
Nc1ncc2c(n1)-c1c([nH]c3ccc(C#CC4CC4)cc13)CCCC2 | binding | competition with immobilised ligand | 1 µM | 89%
CC1=C(C#N)C(c2ccc3c(c2)c(NC(=O)c2ccccc2C)nn3C)C(C#N)=C(C)N1 | binding | competition with immobilised ligand | 1 µM | 100%
O=C(Nc1c[nH]nc1C(=O)NC1CCNCC1)c1cc(F)cc(F)c1 | binding | competition with immobilised ligand | 1 µM | 100%
Cc1cc(C)c(-n2ccn3nc(-c4cccnc4)cc23)cc1NC(=O)c1cc(C#N)cc(S(F)(F)(F)(F)F)c1 | binding | competition with immobilised ligand | 0.1 µM | 88.7%
Cc1cnc(Nc2ccc(C(=O)N3CCC(N4CCCC4)CC3)cc2)nc1-c1cc2ccccc2s1 | binding | competition with immobilised ligand | 1 µM | 61%
